# Experimental data gathered from unrelated publications.
# Compare with care: the assays were run in different laboratories.
# Cell line: HeLa
# Read-out: cell growth or viability
Compound,technique,time,IC50
O=C(Cc1ccc2ccccc2c1)N[C@@H](Cc1ccccc1)C(=O)N[C@@H](Cc1ccccc1)C(=O)N[C@@H](Cc1ccc(OP(=O)(O)O)cc1)C(=O)O,MTT,48 h,> 500000 nM
[Cl-].[Cl-].[Co+2],MTT,48 h,> 150000 nM
C[C@]12CCC(=O)C[C@@H]1CC[C@@H]1[C@@H]2CC[C@@]2(C)[C@H]1CC[C@]2(C)O,MTT,24 h,27600 nM
CC[C@H](C)[C@H](N)C(=O)O[C@]1(CC)C(=O)OCc2c1cc1n(c2=O)Cc2cc3cc4c(cc3nc2-1)OCO4,MTT,,124 nM
Nc1cc(Cl)c(Cl)cc1N,,72 h,50000 nM
N#Cc1ccc(NC(=S)NN=Cc2ccc([N+](=O)[O-])cc2)cc1,,72 h,142 µg/mL
CC[C@@]1(OC(=O)C(C)c2ccc(CC(C)C)cc2)C(=O)OCc2c1cc1n(c2=O)Cc2cc3cc4c(cc3nc2-1)OCO4 (stereo partly shown),MTT,,> 5000 nM
Nc1cc(Br)c(Br)cc1N,,72 h,20000 nM
CC(C)[C@]12O[C@H]1[C@@H]1O[C@]13[C@]1(O[C@H]1C[C@H]1C4=C(CC[C@@]13C)C(=O)OC4)[C@@H]2O,thymidine uptake,3 h,41 nM
CC[C@@]1(O)C(=O)OCc2c1cc1n(c2=O)Cc2cc3cc4c(cc3nc2-1)OCO4,MTT,72 h,26 nM
N.N.[Cl][Pt][Cl],,72 h,0.22 µg/mL
CC[C@@]1(OC(=O)[C@@H]2CCCN2)C(=O)OCc2c1cc1n(c2=O)Cc2cc3cc4c(cc3nc2-1)OCO4,MTT,,200 nM
COc1cc(C(=O)c2cc3c(-c4ccccc4)c(OC)ccc3o2)cc(OC)c1OC,,,25000 nM
N#Cc1ccc(NC(=S)NN=Cc2ccc(F)cc2)cc1,,72 h,68 µg/mL
CC[C@@]1(OC(=O)[C@@H](N)CCSC)C(=O)OCc2c1cc1n(c2=O)Cc2cc3cc4c(cc3nc2-1)OCO4,MTT,,95 nM
COc1c2c(cc3c1OCO3)[C@]13C=C[C@H](OC)C[C@@H]1[N@](C2)C[C@H]3OC(=O)c1ccco1,WST-1,48 h,> 10000 nM
CC[C@@]1(OC(=O)C(C)c2cccc(C(=O)c3ccccc3)c2)C(=O)OCc2c1cc1n(c2=O)Cc2cc3cc4c(cc3nc2-1)OCO4 (stereo partly shown),MTT,,270 nM
N#Cc1ccc(NC(=S)NN=Cc2ccccc2)cc1,,72 h,67 µg/mL
N.N.[Cl][Pt][Cl],MTT,24 h,2330 nM
